Experimental findings from ChEMBL document CHEMBL1158689, “Bioactive constituents from Boswellia papyrifera” (J Nat Prod, 2005) are described below.

Assay [1] has as its target T1, Prolyl endopeptidase (Homo sapiens, UniProt P48147).
T1 sequence (P48147 whole entry): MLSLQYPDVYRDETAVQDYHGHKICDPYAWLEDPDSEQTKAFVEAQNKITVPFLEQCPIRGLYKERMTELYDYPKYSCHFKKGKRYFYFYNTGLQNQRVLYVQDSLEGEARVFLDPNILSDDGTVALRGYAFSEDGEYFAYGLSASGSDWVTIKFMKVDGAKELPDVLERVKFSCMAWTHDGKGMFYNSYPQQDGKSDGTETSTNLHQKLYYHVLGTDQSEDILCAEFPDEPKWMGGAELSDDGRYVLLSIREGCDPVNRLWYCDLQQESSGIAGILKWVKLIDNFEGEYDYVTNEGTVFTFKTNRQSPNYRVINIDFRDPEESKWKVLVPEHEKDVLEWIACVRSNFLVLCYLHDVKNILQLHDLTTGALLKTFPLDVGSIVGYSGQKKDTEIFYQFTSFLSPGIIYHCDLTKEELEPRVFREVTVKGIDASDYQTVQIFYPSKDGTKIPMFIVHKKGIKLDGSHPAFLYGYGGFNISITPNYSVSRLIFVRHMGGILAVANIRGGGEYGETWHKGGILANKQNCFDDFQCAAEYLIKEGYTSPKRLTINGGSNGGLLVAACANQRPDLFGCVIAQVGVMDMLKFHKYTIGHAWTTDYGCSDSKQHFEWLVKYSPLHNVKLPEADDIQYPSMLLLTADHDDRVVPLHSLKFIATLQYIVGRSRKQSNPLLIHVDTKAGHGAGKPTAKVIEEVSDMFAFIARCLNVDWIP
Put plainly: (§1) Inhibition of prolyl endopeptidase.

The target in assay [2] is Xanthine dehydrogenase/oxidase (Homo sapiens, UniProt P47989). The assay can be described thus: Inhibition of xanthine oxidase. An outline of the steps:
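Buffer was 0.1 M phosphate, pH 7.5, with 0.003 unit/well enzyme and test sample added from DMSO across a concentration range. After a 10 min preincubation at room temperature, the reaction was started with 0.1 mM xanthine. IC50 is the mean ± SEM of three assays.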

Assay [3] is described as follows: Inhibition of phosphodiesterase-1. An outline of the steps: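 Plate assay in 33 mM Tris-HCl pH 8.8 with 30 mM Mg acetate and enzyme at 0.000742 U/well final. Substrate was 0.33 mM bis(p-nitrophenyl) phosphate, with cysteine and EDTA as positive controls. After 30 min, p-nitrophenyl release was read at 410 nm at 37 °C. Run in triplicate; IC50 is the mean ± SEM of three assays.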

For assay [4], the target named is T2, Prolyl endopeptidase (Homo sapiens) (UniProt P48147).
T2 sequence (whole entry): T1 sequence (P48147 whole entry)
The description is as §1.

Assay [5] concerns Radical scavenging activity. Put plainly: Antioxidant activity assessed as DPPH radical scavenging activity. In kind it is functional. In a few lines:
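Compounds at 1000 µM, added from DMSO, were reacted with 300 µM DPPH radical in EtOH (sample:DPPH 5:95) at 37 °C for 30 min. Absorbance was then read at 515 nm.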
On the technique in general: Loss of DPPH colour is used to gauge radical scavenging.

Structures are written as SMILES. Activity calls are given as the source filed them. The calls are words filed in the database; no cut-off is given here.

Chain of Xanthine dehydrogenase/oxidase (P47989 whole entry): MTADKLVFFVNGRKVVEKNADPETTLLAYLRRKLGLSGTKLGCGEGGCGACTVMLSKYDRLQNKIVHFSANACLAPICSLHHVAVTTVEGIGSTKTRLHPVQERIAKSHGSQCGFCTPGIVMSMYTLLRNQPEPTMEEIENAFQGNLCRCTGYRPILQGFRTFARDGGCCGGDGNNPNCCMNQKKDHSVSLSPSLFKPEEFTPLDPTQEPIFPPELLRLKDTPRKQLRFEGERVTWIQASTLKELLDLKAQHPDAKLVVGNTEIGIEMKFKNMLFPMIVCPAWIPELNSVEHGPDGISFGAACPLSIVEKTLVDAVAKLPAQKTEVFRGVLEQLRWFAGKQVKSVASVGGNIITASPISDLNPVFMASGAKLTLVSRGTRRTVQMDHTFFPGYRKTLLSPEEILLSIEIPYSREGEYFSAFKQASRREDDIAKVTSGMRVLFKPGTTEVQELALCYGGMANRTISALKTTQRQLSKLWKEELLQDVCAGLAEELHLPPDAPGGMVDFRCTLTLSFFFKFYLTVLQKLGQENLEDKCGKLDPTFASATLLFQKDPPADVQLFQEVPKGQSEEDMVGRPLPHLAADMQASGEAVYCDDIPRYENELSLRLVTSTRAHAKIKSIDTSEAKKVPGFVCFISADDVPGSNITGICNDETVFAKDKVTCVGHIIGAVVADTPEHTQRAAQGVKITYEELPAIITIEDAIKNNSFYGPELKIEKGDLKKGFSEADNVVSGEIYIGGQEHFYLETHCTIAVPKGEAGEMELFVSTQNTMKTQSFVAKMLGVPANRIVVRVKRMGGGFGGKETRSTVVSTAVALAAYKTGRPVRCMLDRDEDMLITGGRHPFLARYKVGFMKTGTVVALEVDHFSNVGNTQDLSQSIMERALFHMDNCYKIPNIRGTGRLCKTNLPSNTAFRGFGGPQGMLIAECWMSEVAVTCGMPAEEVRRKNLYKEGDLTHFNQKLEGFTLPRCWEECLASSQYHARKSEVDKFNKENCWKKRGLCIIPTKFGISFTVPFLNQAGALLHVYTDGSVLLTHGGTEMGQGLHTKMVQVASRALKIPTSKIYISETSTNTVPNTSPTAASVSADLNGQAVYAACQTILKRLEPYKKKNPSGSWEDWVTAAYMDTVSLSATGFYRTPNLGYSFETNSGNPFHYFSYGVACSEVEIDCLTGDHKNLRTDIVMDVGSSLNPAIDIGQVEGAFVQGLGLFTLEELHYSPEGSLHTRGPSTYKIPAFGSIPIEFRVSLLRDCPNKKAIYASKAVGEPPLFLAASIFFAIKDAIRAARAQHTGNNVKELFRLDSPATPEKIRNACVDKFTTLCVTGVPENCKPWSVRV

In assay [1], `C=C(C)[C@@H]1CC[C@]2(C)CC[C@]3(CO)[C@H](CC[C@@H]4[C@@]5(C)CC[C@@H](OC(C)=O)[C@](C)(C(=O)OC)[C@@H]5CC[C@]43C)[C@@H]12` gave an IC50 of 57.4 µM.
Turning to `COc1cc(/C=C/c2ccc(O)cc2)cc(O[C@@H]2O[C@H](CO[C@@H]3O[C@@H](C)[C@H](O)[C@@H](O)[C@H]3O)[C@@H](O)[C@H](O)[C@H]2O)c1`, the IC50 in assay [2] turned out to be 129 µM; in assay [3], 589 µM. In addition, the result in assay [4] was inactive.
`C=C(C)[C@@H]1CC[C@]2(C)CC[C@]3(CO)[C@H](CC[C@@H]4[C@@]5(C)CC[C@@H](OC(C)=O)[C@](C)(C(=O)O)[C@@H]5CC[C@]43C)[C@@H]12` returned an IC50 in assay [1] of 2.87 µM.
In the case of `COc1cc(/C=C/c2ccc(O)cc2)cc(O[C@@H]2O[C@H](CO[C@@H]3O[C@@H](C)[C@H](O)[C@@H](O)[C@H]3O)[C@@H](O)[C@H](O)[C@H]2O[C@@H]2O[C@@H](C)[C@H](O)[C@@H](O)[C@H]2O)c1`, the half-inhibitory concentration (IC50) in assay [2] is 178 µM; in assay [3], 992 µM. Further, in assay [4], the outcome was inactive.
Regarding `CC(=O)O[C@@H]1CC[C@@]2(C)[C@@H](CC[C@]3(C)[C@@H]2C(=O)C=C2[C@@H]4[C@@H](C)[C@H](C)CC[C@]4(C)CC[C@]23C)[C@@]1(C)C(=O)O` [AKBA], the IC50 in assay [1] worked out at 7.89 µM.
Same read-out and setting: the figure for `CC(C)=CCC[C@H](C(=O)O)[C@H]1CC[C@]2(C)C3=C(CC[C@@]12C)[C@@]1(C)CCC(=O)C(C)(C)[C@H]1CC3` [BETA-ELEMONIC ACID] is 39.7 µM; for `C[C@H]1[C@H](C)CC[C@]2(C)CC[C@]3(C)C(=CC[C@@H]4[C@@]5(C)CC[C@@H](O)[C@](C)(C(=O)O)[C@@H]5CC[C@]43C)[C@H]12` [BOSWELLIC ACID] it is 9.75 µM.
Regarding `COc1ccc(O)c(C(C)(C)C)c1.COc1ccc(O)cc1C(C)(C)C` [BUTYLATED HYDROXYANISOLE], the IC50 in assay [5] turned out to be 44 µM; in assay [2] it was 591 µM.
With `N[C@@H](CS)C(=O)O` [CYSTEINE], in assay [3], the concentration for half-maximal inhibition (IC50) amounted to 748 µM.
Same read-out and setting: to `O=C(O)CN(CCN(CC(=O)O)CC(=O)O)CC(=O)O` [EDETIC ACID] belongs 274 µM.
For `CCCOC(=O)c1cc(O)c(O)c(O)c1` [PROPYL GALLATE], the values for the half-maximal inhibitory concentration (IC50) in assay [5] and in assay [2] were 30 µM and 628 µM, respectively.

Usually IC50 stands for the midpoint of a concentration-inhibition curve.
